High-throughput results deposited in PubChem BioAssay by several laboratories.
FXN GAA850 act: increases GAA850 frataxin promoter reporter activity; hit rate 0.56% among 360,000; activation, % at 6 µM; HEK293 lucGAA850 FXN promoter luciferase reporter, 24 h; percent of 10 µM SAHA response;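 active = activation above the average of all compounds screened plus 3 SD, cutoff fixed separately per campaign, cut at about 7.5% in these data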;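 note: 0% = DMSO wells and 100% = 10 µM SAHA wells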
SR-BI DiI inh: inhibitors of mouse SR-BI mediated HDL lipid uptake. inhibition, % at 12.5 µM. hit rate 0.96% among 320,000. ldlA[mSR-BI] CHO cells, DiI-HDL uptake fluorescence, 3 h. AID 488896. Q61009;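 active = mean replicate inhibition of at least 70% and a set share of replicates each scoring 70 or more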;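 note: 0% = median of neutral control wells and 100% = median of positive control wells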
Target sequence (Q61009 whole entry, looked up): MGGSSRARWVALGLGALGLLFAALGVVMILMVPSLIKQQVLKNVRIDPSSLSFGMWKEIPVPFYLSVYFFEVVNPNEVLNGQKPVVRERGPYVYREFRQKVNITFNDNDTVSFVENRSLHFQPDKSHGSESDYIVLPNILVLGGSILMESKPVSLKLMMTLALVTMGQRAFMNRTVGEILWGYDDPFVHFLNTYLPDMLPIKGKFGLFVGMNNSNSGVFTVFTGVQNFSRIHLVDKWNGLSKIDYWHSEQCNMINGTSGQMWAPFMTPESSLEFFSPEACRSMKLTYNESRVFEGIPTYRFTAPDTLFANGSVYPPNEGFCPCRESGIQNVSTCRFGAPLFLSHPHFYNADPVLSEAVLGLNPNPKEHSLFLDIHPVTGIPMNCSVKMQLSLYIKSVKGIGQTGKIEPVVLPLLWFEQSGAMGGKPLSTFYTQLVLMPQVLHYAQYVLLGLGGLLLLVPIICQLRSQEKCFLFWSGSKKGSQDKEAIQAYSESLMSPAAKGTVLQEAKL
AHR act: activates the human aryl hydrocarbon receptor; P35869; AHR-responsive luciferase reporter cells, luminescence; activation, % at 5 µM; hit rate 2.5% among 320,000; AID 2796; in the data active = activation above about 47%;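 note: 0% = vehicle wells and 100% = reference agonist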
HIF act: HIF pathway transcriptional activation | U2OS HRE-luciferase reporter, luminescence; normalized: DMSO 0%, desferrioxamine 100% | hit rate 0.32% among 300,000 | AID 1910 | activation, % at 7.5 µM (by protocol);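 active = mean activation of at least 10% of the iron chelator positive control signal, with at least half of replicates also reaching 10%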
SR-BI uptake up: activators of SR-BI mediated HDL lipid uptake; AID 504775; activation, % at 12.5 µM; hit rate 0.096% among 320,000; CHO ldlA[mSR-BI] cells, DiI-HDL uptake fluorescence, 3 h; 100 = double the neutral-control signal;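 active = mean replicate activation of at least 60% and every replicate at or above 60%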;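 note: 0% = median plate neutral-control signal and 100% = twice that signal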
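system = CHO ldlA[mSR-BI] cells, LDL receptor-null, SR-BI overexpressing | medium = Ham's F12 with 0.5% BSA, HEPES 25 mM, pH 7.4 | probe or stimulus = DiI-HDL 10 µg/mL | compound dosing = single-point compound dose | incubation = compound exposure 3 h, 37 °C | technique = DiI fluorescence, bottom read | read-out = cell-associated DiI fluorescence as measure of HDL uptake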
ABCB6 inh 2: blocks the human ABCB6 transporter; K562-ABCB6 porphyrin accumulation, flow cytometry, 1 h; stronger effect = lower value; fluorescence ratio to DMSO, % at 10 µM; hit rate 0.19% among 360,000; AID 602162;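 active = fluorescence ratio to DMSO below 75%, the collection mean minus 3 SD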;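 note: signal is porphyrin accumulated inside mitochondria; 100% equals median channel fluorescence of DMSO control wells; lower ratio means ABCB6 inhibition with less porphyrin fluorescence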
GAA30 counter: activates GAA30 frataxin promoter, counter-screen for GAA850 activators; HEK293 lucGAA30 FXN promoter luciferase, 24 h; DMSO = 0%, 5 µM ipriflavone = 100%; hit rate 66% among 1,900; shares compounds with FXN GAA850 act; AID 588350; activation, % at 6 µM;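 active = mean activation above the mean of solvent-only control wells plus 3 SD, cut at about 22% in these data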;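 note: counterscreen of GAA850 promoter hits where activity marks nonselective or luminescence artifacts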
FXN GAA850 conf: confirmation of GAA850 frataxin (FXN) promoter activators; activation, % at 6 µM; shares compounds with FXN GAA850 act; HEK293 lucGAA850 FXN promoter luciferase reporter, 24 h; 100% = activation by SAHA; hit rate 86% among 1,900;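 active = mean activation above a set limit taken from the primary screen, cut at about 8% in these data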;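 note: 0% = DMSO wells and 100% = 10 µM SAHA wells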
Active calls of the source: *; . = no result given. Compounds with a hit are over-represented: about 3.9% of the library has one in this group of screens.

SMILES	FXN GAA850 act	SR-BI DiI inh	AHR act	HIF act	SR-BI uptake up	ABCB6 inh 2	GAA30 counter	FXN GAA850 conf
COc1cccc(/C=N/Nc2nc(Nc3ccccc3)nc(-n3nc(C)cc3C)n2)c1O	12.3*	64.0	60.1*	1.8	-64.0	86.0	-37.0	15.0*
CCN(CC)CCN(C)C(=O)c1ccc(OC2CCN(C(=O)C3CC3)CC2)cc1	0.0	-4.8	-1.4	0.2	4.8	100.0	.	.
C=CCSc1nc(N)c2c(C)c(C)sc2n1	8.2*	-7.4	11.0	0.7	7.4	94.0	54.6*	20.0*
COc1nc(=O)n(C2C=CC(=O)O2)cc1F (centres undefined)	13.5*	.	.	.	.	99.0	-20.4	-0.3
CC(NC(=O)CN(Cc1ccccc1)S(=O)(=O)c1ccccc1)c1cccnc1 (centres undefined)	1.8	2.3	1.1	.	-2.3	100.0	.	.
CCN1C(=O)[C@H]2[C@@H](c3ccc(C)cc3)N3C(=O)N(c4cccc(Cl)c4)C(=O)[C@@]3(CC)[C@H]2C1=O	8.2*	-51.9	1.7	0.0	51.8	100.0	9.1	7.9*
Cc1ccc(N(O)C(=O)NCCCCNC(=O)N(O)c2ccc(C)cc2)cc1	7.7*	.	5.2	5.5	.	91.0	58.8*	21.1*
COc1ccc(OCC(=O)NNc2nc3ccccc3s2)cc1	0.3	15.8	16.8	0.3	-15.8	95.0	.	.
Oc1ccc(Nc2ncnc3c2oc2ccccc23)cc1	11.6*	20.4	3.4	6.3	-20.4	110.0	143.2*	39.7*
Cc1c(CN(C)C)c2c(n1C)C(=O)c1ccc(Br)cc1-2	10.6*	-9.5	70.8*	-0.1	9.5	99.0	19.6	17.9*
COc1ccccc1NC(=O)CN1CCC(n2c(C)nc3cc(F)ccc32)CC1	9.1*	45.8	3.6	0.2	-45.8	93.0	0.7	7.8*
COc1ccc(-c2cc(C(F)(F)F)nc(S(=O)(=O)CCCC(=O)Nc3cc(C)on3)n2)cc1OC	10.3*	-8.1	.	11.6*	8.1	94.0	57.9*	82.6*
N#Cc1c(N)nc(SCc2ccncc2)c(C#N)c1-c1cccs1	9.9*	6.6	27.8	-0.7	-6.6	102.0	-8.2	6.1
O=S1(=O)NC(=NCc2ccco2)c2ccccc21	0.9	-25.8	-1.4	-0.1	25.8	101.0	.	.
COc1ccc(NC(=O)c2csc(Cc3ccc(Cl)cc3)n2)cc1	2.6	-33.6	6.8	-0.1	33.6	98.0	.	.
COc1nc(N)nc(NC23CC4CC(CC(C4)C2)C3)n1	9.2*	-14.2	1.9	0.5	14.2	84.0	57.3*	19.9*
CCOC(=O)Nc1cc(C(=O)OC)cc(C(=O)OC)c1	-4.4	28.0	-2.1	-4.4	-28.0	108.0	.	.
Cc1ccc2nc(SCC(=O)Nc3cc([N+](=O)[O-])ccc3F)[nH]c2c1	-0.5	60.6	40.0	-18.7	-60.6	96.0	.	.
CCCS/C(N)=N/N=C/c1cc(C)ccc1O	8.6*	-12.0	7.9	6.2	12.0	96.0	102.4*	33.4*
CS(=O)(=O)N(CC(=O)NCCSC1CCCCC1)c1ccc2c(c1)OCO2	1.7	-4.5	3.1	0.0	4.5	82.0	.	.
CCCc1nnc2n1N=C(c1ccc(OC)c(OC)c1)CS2	12.4*	16.1	7.9	-0.3	-16.1	105.0	35.3*	13.0*
COc1ccc(OC)c2c1C(=O)c1ccccc1C2=O	.	.	22.1	-0.8	.	.	.	.
COc1ccc(/C(C)=N/NC(=O)c2ccncc2)cc1[N+](=O)[O-]	0.4	-0.8	44.3	2.1	0.8	98.0	.	.
O=C(O)c1ccc(/C=N/n2cc(-c3ccccc3)[nH]c2=S)cc1	-2.8	.	6.0	0.1	.	102.0	.	.
